Rows were chosen to be rich in hits. Some 3.5% of all compounds tested hit in one or more screens of this group.
MrgX1 agonist = agonists of human MrgX1 receptor, primary screen, HEK293 cells, Fluo-4 calcium flux; Mas-related G-protein coupled receptor member X1 (Homo sapiens), Q96LB2; Fluo-4 calcium fluorescence, agonist mode; stronger effect = higher value; B-score at 10 µM; 310,000 compounds, 0.44% hits;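 active = calcium response B-score plate-corrected fluorescence ratio at least 3 library SD, with starting fluorescence B-score inside 5 SD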
Target sequence (Q96LB2 whole entry, looked up): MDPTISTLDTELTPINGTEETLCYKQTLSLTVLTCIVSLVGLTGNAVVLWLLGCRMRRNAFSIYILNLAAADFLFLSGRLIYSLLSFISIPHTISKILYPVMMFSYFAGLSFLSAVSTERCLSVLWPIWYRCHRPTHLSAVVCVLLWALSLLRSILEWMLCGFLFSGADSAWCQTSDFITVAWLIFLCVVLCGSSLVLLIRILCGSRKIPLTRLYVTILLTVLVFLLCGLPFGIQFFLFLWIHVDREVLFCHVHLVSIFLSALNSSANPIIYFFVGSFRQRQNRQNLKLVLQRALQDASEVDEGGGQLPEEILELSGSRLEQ
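Material: HEK293 cells stably expressing human MrgX1 receptor | Quantity: 15,000 cells per well | Times: Cells plated overnight, dye loaded 0.5 h 37 °C, 0.5 h room temperature | Measured by: Kinetic Fluo-4 NW fluorescence of intracellular calcium | Control set: Positive and negative controls per plate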
RGS4 block = RGS4 inhibitors, primary screen, cell-based, HEK293 M3R inducible RGS4, calcium flux. Fluo-4 calcium flux; stronger effect = higher value; triggered by carbachol at its EC20. B-score at 10 µM. Regulator of G-protein signaling 4 (Homo sapiens), P49798. 310,000 compounds, 0.45% hits;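 active = B-score, a plate-corrected calcium signal, over three deviations above library mean, with baseline fluorescence within five deviations of library mean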;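 also: RGS4 expression induced by doxycycline in cells with stable M3 receptor; B-score is computed from the integrated fluorescence ratio over baseline after carbachol; higher B-score means a larger calcium signal and so more RGS4 inhibition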
Target sequence (P49798 whole entry, looked up): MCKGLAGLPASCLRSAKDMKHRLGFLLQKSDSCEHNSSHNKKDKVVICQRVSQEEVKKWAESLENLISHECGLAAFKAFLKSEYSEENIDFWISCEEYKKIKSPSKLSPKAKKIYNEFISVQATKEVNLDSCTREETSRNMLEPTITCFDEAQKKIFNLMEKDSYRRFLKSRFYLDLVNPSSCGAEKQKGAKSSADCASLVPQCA
MrgX1 allo act = positive allosteric modulators of MrgX1, primary screen, HEK293 cells, Fluo-4 calcium flux; Mas-related G-protein coupled receptor member X1 (Homo sapiens), Q96LB2; 310,000 compounds, 0.63% hits; AID 588675, 2011; FDSS; stronger effect = higher value; B-score at 10 µM;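 active = plate-corrected calcium response at least 3 library SD above typical, normal starting fluorescence, not activating the receptor alone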;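 also: compound read alongside a low EC10 to EC30 dose of BAM8-22 agonist; peak minus trough fluorescence over baseline measured at the second addition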
MrgX1 antagonist = antagonists of human MrgX1 receptor, primary screen, HEK293 cells, Fluo-4 calcium flux | BAM8-22 antagonism; stronger effect = lower value | AID 588676, 2011 | 310,000 compounds, 1.3% hits | B-score at 10 µM | Mas-related G-protein coupled receptor member X1 (Homo sapiens), Q96LB2;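 active = calcium-response B-score plate-corrected more than 3 library SD below zero, starting fluorescence within 5 deviations, no agonist response on first addition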;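 also: peak minus trough fluorescence over baseline after final BAM8-22 challenge near maximal dose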
RGS4 pot = RGS4 potentiators or activators, primary screen, cell-based, HEK293 M3R inducible RGS4, calcium flux | carbachol calcium flux Fluo4; stronger effect = lower value | B-score at 10 µM | 310,000 compounds, 0.92% hits;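 active = B-score of the integrated calcium signal more than 4 SD below the library mean, with starting fluorescence not abnormally high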;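 also: negative B-score means reduced calcium response which marks RGS4 activation or potentiation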
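Also added: carbachol at ECmax as muscarinic agonist stimulus; Assay system: HEK293 cells with stable M3R and inducible RGS4; Timing: overnight RGS4 induction, 30 min dye load 37 °C, 20 min compound RT; Measured by: Fluo4-AM (2 µM) calcium-flux fluorescence, kinetic read.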
An asterisk follows results filed as active.

`COc1ccc(CN(CCC(c2ccc(F)cc2)C2CCOC(C)(C)C2)C(=O)c2ccco2)cc1` (centres undefined) gave MrgX1 agonist inactive, RGS4 block inactive, MrgX1 allo act inactive, MrgX1 antagonist inactive and RGS4 pot -8.2*.
Screening CC(=O)NC(=S)Nc1ccc([N+](=O)[O-])cc1C returned MrgX1 agonist inactive, RGS4 block inactive, MrgX1 allo act inactive, MrgX1 antagonist -8* and RGS4 pot inactive.
O=C(Nc1ccccc1)c1ccccc1NC(=O)C1CCCCC1 was read as MrgX1 agonist inactive, RGS4 block inactive, MrgX1 allo act inactive, MrgX1 antagonist inactive and RGS4 pot inactive.
Screening Cc1ccc2cc(C3CC(c4ccco4)=NN3S(=O)(=O)c3ccccc3)c(Cl)nc2c1 (centres undefined) returned MrgX1 agonist 38*, RGS4 block inactive, MrgX1 allo act inactive, MrgX1 antagonist inactive and RGS4 pot inactive.
Screening Cc1ccc(NC(=O)c2ccccc2Br)cc1S(=O)(=O)N(C)C returned MrgX1 agonist inactive, RGS4 block inactive, MrgX1 allo act inactive, MrgX1 antagonist inactive and RGS4 pot inactive.
Screening O=C(CCl)c1ccc2c(c1)CCN2C(=O)C1CC1 returned MrgX1 agonist 33*, RGS4 block 7.1*, MrgX1 allo act inactive, MrgX1 antagonist inactive and RGS4 pot inactive.
CCCC1=NN2C(=N)/C(=C\c3cc(C)n(-c4cc(C)cc(C)c4)c3C)C(=O)N=C2S1 was read as MrgX1 agonist inactive, RGS4 block inactive, MrgX1 allo act inactive, MrgX1 antagonist inactive and RGS4 pot -8.6*.
Screening N#C/C(=C\c1cccs1)Sc1nc2ccccc2s1 returned MrgX1 agonist inactive, RGS4 block inactive, MrgX1 allo act inactive, MrgX1 antagonist -5.3* and RGS4 pot inactive.
For C#CCOCCOCCOCCNc1nc(N2CCN(C(=O)CCCCCCCCCCNC(=O)[C@H]([C@@H](C)CC)n3cc(CCCCCN)nn3)CC2)nc(N2CCN(C(=O)CCCCCCCCCCNC(=O)[C@H]([C@@H](C)CC)n3cc(CCCCN=C(N)N)nn3)CC2)n1 the results were MrgX1 agonist 81*, MrgX1 allo act inactive and MrgX1 antagonist inactive.
For C/C(=N\NC(=O)c1ccccc1O)c1ccc(NC(=O)Cc2ccccc2)cc1 the results were MrgX1 agonist inactive, RGS4 block inactive, MrgX1 allo act inactive, MrgX1 antagonist inactive and RGS4 pot inactive.
`CCOC(=O)CCS(=O)(=O)c1ccc(-c2ccc(S(=O)(=O)CCC(=O)OCC)cc2)cc1` gave MrgX1 agonist inactive, RGS4 block inactive, MrgX1 allo act inactive, MrgX1 antagonist -7.1* and RGS4 pot inactive.
`COc1ccc(-n2c(O)c(C=Nc3ccccc3)c3ccccc3c2=O)cc1` gave MrgX1 agonist inactive, RGS4 block inactive, MrgX1 allo act inactive, MrgX1 antagonist inactive and RGS4 pot inactive.
Screening CS(=O)(=O)NN1C(=O)c2ccccc2NC1c1c[nH]c2ccccc12 (centres undefined) returned MrgX1 agonist inactive, RGS4 block inactive, MrgX1 allo act inactive, MrgX1 antagonist inactive and RGS4 pot inactive.
For Nc1c(/C=C2\C=Nc3ccccc32)c(=O)nc2sc(CC(=O)N3CCOCC3)nn12 the results were MrgX1 agonist inactive, RGS4 block inactive, MrgX1 allo act 10*, MrgX1 antagonist inactive and RGS4 pot inactive.
CC1CCCCC1NC(=S)NC(=O)c1sc2ccccc2c1Cl (centres undefined) was read as MrgX1 agonist inactive, RGS4 block inactive, MrgX1 allo act inactive, MrgX1 antagonist inactive and RGS4 pot inactive.
For Fc1ccc(NC(=S)Nc2ccc(F)c(Cl)c2)cc1Cl the results were MrgX1 agonist inactive, RGS4 block inactive, MrgX1 allo act inactive, MrgX1 antagonist -4.8* and RGS4 pot inactive.
COc1ccc(OC)c(CNn2c(-c3ccccc3F)nc3ccccc3c2=O)c1 was read as MrgX1 agonist inactive, RGS4 block inactive, MrgX1 allo act inactive, MrgX1 antagonist -4.8* and RGS4 pot inactive.
Screening Cc1c(C(=O)NCc2cccnc2)oc2ccc(S(=O)(=O)N3CCC4(CC3)OCCO4)cc12 returned MrgX1 agonist inactive, RGS4 block inactive, MrgX1 allo act inactive, MrgX1 antagonist inactive and RGS4 pot inactive.
For COC(=O)C1=C(O)/C(=C/c2cccc(OC)c2O)N=C1C the results were MrgX1 agonist inactive, RGS4 block inactive, MrgX1 allo act inactive, MrgX1 antagonist inactive and RGS4 pot inactive.
`CCCCS(=O)(=O)/C=C\C=C/S(=O)(=O)CCCC` gave MrgX1 agonist 33*, RGS4 block inactive, MrgX1 allo act inactive, MrgX1 antagonist inactive and RGS4 pot inactive.
For O=[N+]([O-])c1ccc(-c2ccc(/C=N/Nc3nc(N4CCCC4)nc(N4CCCC4)n3)o2)cc1 the results were MrgX1 agonist 34*, RGS4 block inactive, MrgX1 allo act inactive, MrgX1 antagonist inactive and RGS4 pot inactive.
`CC(C)N1CCN(Cc2ccc(-c3ccccc3)cc2)CC1CCO` (centres undefined) gave MrgX1 agonist inactive, RGS4 block inactive, MrgX1 allo act inactive, MrgX1 antagonist inactive and RGS4 pot inactive.
`CC(C)C(c1nnnn1Cc1ccc(F)cc1)N1CCN(Cc2ccc3c(c2)OCO3)CC1` (centres undefined) gave MrgX1 agonist inactive, RGS4 block inactive, MrgX1 allo act inactive, MrgX1 antagonist inactive and RGS4 pot -7.2*.
CCOc1cccc(CNc2ccc(O)cc2)c1OCc1ccccc1Cl was read as MrgX1 agonist 29*, RGS4 block inactive, MrgX1 allo act inactive, MrgX1 antagonist inactive and RGS4 pot inactive.
Screening Cc1c(Cl)cn2c(=O)cc(CN(C)Cc3nc4ccccc4c(=O)[nH]3)nc2c1Cl returned MrgX1 agonist inactive, RGS4 block inactive, MrgX1 allo act inactive, MrgX1 antagonist inactive and RGS4 pot inactive.
`CC1(C)CC(=O)C2=C(C1)OC1=C(C(=O)CC(C)(C)C1)C2c1ccc(O)cc1O` gave MrgX1 agonist 36*, RGS4 block inactive, MrgX1 allo act inactive, MrgX1 antagonist inactive and RGS4 pot inactive.
For CCOc1ccc(CCNC(=O)COC(=O)c2ccc(OC(C)C)cc2)cc1OCC the results were MrgX1 agonist inactive, RGS4 block inactive, MrgX1 allo act inactive, MrgX1 antagonist -4.8* and RGS4 pot inactive.
Screening O=C(CSc1ccccn1)Nc1nonc1[N+](=O)[O-] returned MrgX1 agonist 38*, RGS4 block inactive, MrgX1 allo act inactive, MrgX1 antagonist inactive and RGS4 pot inactive.
Cc1ccc(S(=O)(=O)N2CCOCC2)cc1NC(=O)Cn1nc(C)c([N+](=O)[O-])c1C was read as MrgX1 agonist inactive, RGS4 block inactive, MrgX1 allo act inactive, MrgX1 antagonist -5* and RGS4 pot inactive.
For Cc1cccc(C(=O)Nc2scc(-c3ccc(Br)cc3)c2C(=O)O)c1 the results were MrgX1 agonist inactive, RGS4 block inactive, MrgX1 allo act inactive, MrgX1 antagonist inactive and RGS4 pot inactive.
